Reference: ChEMBL document CHEMBL4339193, “Phenotypic Screening-Based Identification of 3,4-Disubstituted Piperidine Derivatives as Macrophage M2 Polarization Modulators: An Opportunity for Treating Multiple Sclerosis” (J Med Chem, 2019)
Active and inactive are the calls of the source. The calls are words filed in the database; no cut-off is given here.

What was measured:
[1] = Tmax in Sprague-Dawley rat at 50 mg/kg, po administered as single dose via gavage by LC/MS analysis; format: ADME, organism-based; conditions: in vivo
Procedure, shortened: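 Single dose given to rats. Venous blood (100 µL) drawn at 0, 0.5, 1, 2, 4, 8 and 12 h. Plasma separated by centrifugation and stored at -20 °C, then compound measured by LC/MS. Cmax, Tmax, t1/2 and AUC derived from the concentration-time data.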

[2] = system: Mus musculus; assay: (§1) Antiinflammatory activity in C57BL/6J mouse model of MOG (35 to 55 residues)/pertussis toxin/complete Freund's adjuvant-induced experimental allergic encephalomyelitis assessed as effect on dendritic cell population in CNS by measuring change in CD11c level at 200 mg/kg, ig administered daily starting from 7 days post-immunization measured after 13 to 19 days post-immunization by flow cytometry analysis; format: functional, organism-based
Procedure, shortened: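 MOG35-55/CFA EAE mice were dosed daily in saline from day 7 and sampled between days 13 and 19. Spleens and dLNs were mechanically dissociated to single cells. CNS cells came from collagenase IV digestion and a 70%/30% Percoll gradient. Cells were surface-stained with fluorochrome antibodies, including CD4, CD11b, CD11c and MHC-II, and analysed by flow cytometry.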

[3] = system: Mus musculus; assay: (§2) Inhibition of M1 polarization in C57BL/6J mouse model of MOG (35 to 55 residues)/pertussis toxin/complete Freund's adjuvant-induced experimental allergic encephalomyelitis assessed as CD86 level in CNS at 200 mg/kg, ig administered daily starting from 7 days post-immunization measured after 13 to 19 days post-immunization by flow cytometry analysis (reference value: 26.3%); format: functional; set-up: scale not given: the % may be the effect or the level left
Procedure, shortened: (§3)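 MOG35-55/CFA EAE mice were dosed daily in saline from day 7 and sampled between days 13 and 19. Cells came from spleen and dLN by mechanical dissociation and from CNS by collagenase IV/Percoll. They were stained for F4/80 with CD206 (M2) or CD86 (M1), and each was read by flow cytometry as a percentage of total F4/80+ macrophages.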

[4] = system: Mus musculus; assay: as §2, with “draining lymph nodes” for “CNS”, “18.4%)” for “26.3%)”; format: functional; set-up: scale not given: the % may be the effect or the level left; procedure, shortened: as §3
[5] = system: Mus musculus; assay: as §1, with “TH1” for “effect on dendritic”, “spinal cord” for “CNS”, “IFNgamma” for “change in CD11c”, “14” for “13”, “21” for “19”, “analysis (reference value: 22.3%)” for “analysis”; format: functional
Procedure, shortened: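 EAE induced with MOG35-55 (2 mg/ml in PBS) emulsified in CFA containing 4 mg/ml heat-killed M. tuberculosis H37Ra, injected s.c. into the neck and both hindlegs. Drug in saline daily from day 7. Between days 13 and 19, CNS mononuclear cells were taken by collagenase IV digestion and a 70%/30% Percoll gradient. Cells were restimulated 5 h with brefeldin A 2 µg/ml, PMA 0.1 µg/ml and ionomycin 0.5 µg/ml, stained for surface CD4, fixed and permeabilised, then stained intracellularly for IFN-γ/IL-17A. Analysed by flow cytometry; n=4 mice per group.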

[6] = system: Mus musculus; assay: Antiinflammatory activity in C57BL/6J mouse model of MOG (35 to 55 residues)/pertussis toxin/complete Freund's adjuvant-induced experimental allergic encephalomyelitis assessed as reduction in demyelination in spinal cord at 200 mg/kg, ig administered daily starting from 7 days post-immunization measured after 14 days post-immunization by H and E staining based microscopic analysis; format: functional, organism-based
Procedure, shortened: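 EAE mice dosed daily in saline from day 7 were perfused with PBS and fixed in 4% PFA on day 14; spinal cords were taken. For LFB, frozen OCT sections sat 3 h in 0.1% Luxol Fast Blue at 56-60°C, were differentiated in 0.05% lithium carbonate for 10-12 s, cleared in 70% ethanol, dehydrated and mounted. For H&E, paraffin sections were stained to assess inflammation.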

[7] = system: BMDM; assay: Modulation of M1 polarization in C57BL/6J mouse BMDM cells assessed as up regulation of TNFalpha expression at 300 nM measured after 4 to 24 hrs by Western blot analysis; format: cell-based; conditions: 0.3 µM
Procedure, shortened: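 BMDMs lysed in pH 7.6 buffer with 1% Triton X-100, phosphatase inhibitor and 1 mM PMSF. Proteins separated by SDS-PAGE, blotted to PVDF and probed with anti-Arg-1, anti-Ym1 or anti-TNF-α, then ECL detection; GAPDH as loading control.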

[8] = system: BMDM; assay: Modulation of M2 polarization in C57BL/6J mouse BMDM cells assessed as up regulation of Fizz1 mRNA expression at 300 nM measured after 24 hrs by qRT-PCR analysis; format: functional, cell-based
Procedure, shortened: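 BMDMs treated 24 h with 300 nM compound at 37 °C, 5% CO2. Trizol RNA extraction, then qRT-PCR for Arg1, Mrc1 and Fizz1 mRNA. Mean ± SEM.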

[9] = system: Mus musculus; assay: Antiinflammatory activity in C57BL/6J mouse model of MOG (35 to 55 residues)/pertussis toxin/complete Freund's adjuvant-induced experimental allergic encephalomyelitis assessed as reduction in development of clinical symptoms at 200 mg/kg, ig administered daily starting from 7 days post-immunization up to 26 days; format: functional, organism-based
Procedure, shortened: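 MOG35-55/CFA EAE mice received daily saline vehicle, 100 or 200 mg/kg drug, or dexamethasone 10 mg/kg from day 7 post-immunisation. Clinical signs were scored on a 0-5 scale (e.g. 3 = complete bilateral hind limb paralysis, 5 = death). Mean scores used n=5.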

[10] = Toxicity in ICR mouse assessed as adverse effect at 400 mg/kg, ig administered daily for 14 days; format: organism-based; conditions: in vivo, po, 336 h
Procedure, shortened: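 Repeated-dose study in healthy mice over 14 days. Read-outs were body weight change, serum parameters, and organ-to-body and organ-to-brain weight ratios.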

[11] = system: RAW264.7; assay: Inhibition of M1 polarization in mouse RAW264.7 cells assessed as down regulation of IL1R2 mRNA expression at 300 nM measured after 24 hrs by qRT-PCR analysis; format: functional, cell-based
[12] = system: RAW264.7; assay: Inhibition of M1 polarization in mouse RAW264.7 cells assessed as down regulation of TNFRSF10C mRNA expression at 300 nM measured after 24 hrs by qRT-PCR analysis; format: functional, cell-based
[13] = system: RAW264.7; assay: Modulation of M2 polarization in mouse RAW264.7 cells assessed as up regulation of PPARGC1A mRNA expression at 300 nM measured after 24 hrs by qRT-PCR analysis; format: functional, cell-based
[14] = system: RAW264.7; assay: Modulation of M2 polarization in mouse RAW264.7 cells assessed as up regulation of CCR2 mRNA expression at 300 nM measured after 24 hrs by qRT-PCR analysis; format: functional, cell-based
[15] = Ratio of AUC (0 to t) to AUC (0 to infinity) in Sprague-Dawley rat at 10 mg/kg, iv administered as single dose […]; format: ADME, organism-based; conditions: in vivo
[16] = Half life in Sprague-Dawley rat at 10 mg/kg, iv administered as single dose by LC/MS analysis; format: ADME, organism-based; conditions: in vivo
Procedure, shortened: (§4)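 Single dose in rats; venous blood (100 µL) drawn at 0, 0.5, 1, 2, 4, 8 and 12 h, plasma separated by centrifugation and held at -20 °C. Compound measured by LC/MS; Cmax, Tmax, t1/2 and AUC derived from the concentration–time data.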

[17] = Half life in Sprague-Dawley rat at 50 mg/kg, po administered as single dose via gavage by LC/MS analysis; format: ADME, organism-based; conditions: in vivo; procedure, shortened: as §4
[18] = target: Signal transducer and activator of transcription 3 (Mus musculus) (UniProt P42227); assay: Stimulation of STAT3 phosphorylation at Y705 residue in mouse RAW264.7 cells at 300 nM measured after 4 to 24 hrs by Western blot analysis; format: cell-based
Chain of Signal transducer and activator of transcription 3 (Mus musculus) (P42227 whole entry): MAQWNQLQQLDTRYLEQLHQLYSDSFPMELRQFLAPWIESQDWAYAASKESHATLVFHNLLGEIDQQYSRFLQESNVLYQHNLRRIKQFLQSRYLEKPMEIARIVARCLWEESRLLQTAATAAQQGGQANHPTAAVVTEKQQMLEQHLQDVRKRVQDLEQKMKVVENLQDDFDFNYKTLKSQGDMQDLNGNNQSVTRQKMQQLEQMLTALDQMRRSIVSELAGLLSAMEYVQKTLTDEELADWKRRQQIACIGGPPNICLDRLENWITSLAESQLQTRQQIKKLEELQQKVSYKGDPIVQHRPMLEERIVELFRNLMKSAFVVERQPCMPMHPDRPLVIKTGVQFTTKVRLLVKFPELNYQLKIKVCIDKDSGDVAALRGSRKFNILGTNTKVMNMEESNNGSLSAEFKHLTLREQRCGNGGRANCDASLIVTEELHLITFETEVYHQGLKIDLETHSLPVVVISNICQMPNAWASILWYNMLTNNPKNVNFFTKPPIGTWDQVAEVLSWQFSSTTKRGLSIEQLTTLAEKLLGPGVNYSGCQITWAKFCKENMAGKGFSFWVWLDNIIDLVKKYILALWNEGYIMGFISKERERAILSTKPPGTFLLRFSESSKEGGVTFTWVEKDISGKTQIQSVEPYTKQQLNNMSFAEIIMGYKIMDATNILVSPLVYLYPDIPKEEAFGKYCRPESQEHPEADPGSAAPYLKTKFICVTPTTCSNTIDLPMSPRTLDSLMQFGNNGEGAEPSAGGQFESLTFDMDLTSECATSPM
Procedure, shortened: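 Cell lysates separated by SDS-PAGE, transferred to PVDF and probed for Akt, p-Akt(308), p-Akt(473), Stat3, p-Stat3(Y705), Stat6 and p-Stat6; ECL detection, GAPDH as loading control.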

In the case of `Cl.Cn1ncc(Cl)c1-c1ccc(C(=O)N[C@@H]2CNCC[C@H]2c2cccc(F)c2)cc1`, the Tmax [1] is reported as 3.25 h, the Activity [2] is reported as “inactive” and the Activity [3] is reported as 16.6%. The Activity [4] was 11.5%, the Activity [5] was 11.4% and the Activity [6] was “Active”. The Activity [7] was “Non-Toxic”, the Activity [8] was “Active” and the Activity [9] was “Active”. For the same compound, the Activity [10] was “Non-Toxic”, the inhibition [11] was “Active” and the inhibition [12] was “Active”. For the same compound, the Activity [13] was “Active”, the Activity [14] was “Active” and the “Ratio AUC” value [15] was 98.75%. For the same compound, the half-life [16] was 6.3 h, the half-life [17] was 7.77 h and the Activity [18] was “Active”.
